# In ChEMBL document CHEMBL3085659, “Synthesis, antiproliferative and apoptosis-inducing activity of thiazolo[5,4-d]pyrimidines” (Eur J Med Chem, 2013):
# Assays:
# A-431 [1] = assay: Antiproliferative activity against human A431 cells after 48 hrs by SRB assay; assay type: functional, cell-based; conditions: A-431, 48 h
# T47D = assay: Antiproliferative activity against human T47D cells assessed as growth inhibition at 10 uM after 48 hrs by SRB assay; assay type: functional; conditions: read-out: GI
# A549 [2] = assay: Induction of apoptosis in human A549 cells at 1 uM after 24 hrs using propidium iodide staining by flow cytometry (reference value: 7%); assay type: functional
# In short: (§1)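 A549 at 1.2 × 10^5 cells/ml in six-well plates exposed 24 h to 1, 3 or 10 µM; PBS-washed, fixed overnight in 70% ethanol, RNase (100 µg/ml) digestion 45 min at 37 °C, propidium iodide staining; flow cytometric DNA content gives sub-G1 (apoptotic), G1, S and G2-M fractions versus untreated cells.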
# A549 [3] = assay: Cell cycle arrest in human A549 cells assessed as accumulation at G2 phase at 1 uM after 24 hrs using propidium iodide staining by flow cytometry (reference value: 1%); assay type: functional; in short: as §1
# A549 [4] = assay: Cell cycle arrest in human A549 cells assessed as accumulation at S phase at 1 uM after 24 hrs using propidium iodide staining by flow cytometry (reference value: 40%); assay type: functional; in short: as §1
# T98G [5] = assay: Antiproliferative activity against human T98G cells assessed as growth inhibition at 10 uM after 48 hrs by SRB assay; assay type: functional; conditions: read-out: GI
# [6] = Antiproliferative activity against human NCI-H322 cells after 48 hrs by SRB assay; assay type: functional, cell-based; conditions: NCI-H322, 48 h
# A549 [7] = assay: Cell cycle arrest in human A549 cells assessed as accumulation at G1 phase at 3 uM after 24 hrs using propidium iodide staining by flow cytometry (reference value: 59%); assay type: functional; in short: as §1
# A549 [8] = assay: Cell cycle arrest in human A549 cells assessed as accumulation at S phase at 3 uM after 24 hrs using propidium iodide staining by flow cytometry (reference value: 40%); assay type: functional; in short: as §1
# A549 [9] = assay: Induction of apoptosis in human A549 cells assessed as cleavage of PARP1 after 24 hrs by Western blot analysis; assay type: functional, cell-based
# In short: (§2)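 Cells treated 24 h (HL-60 at 5, 20, 30 µM; A549 at 1, 3, 10 µM); RIPA lysates, 70 µg protein resolved by SDS-PAGE, transferred to PVDF, blocked in 5% milk, probed for PARP-1 and procaspase-3 with HRP secondaries, ECL detection.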
# A549 [10] = assay: Induction of apoptosis in human A549 cells at 10 uM after 24 hrs using propidium iodide staining by flow cytometry (reference value: 7%); assay type: functional; in short: as §1
# A549 [11] = assay: Antiproliferative activity against human A549 cells assessed as growth inhibition at 10 uM after 48 hrs by SRB assay; assay type: functional; conditions: A549, 48 h, read-out: GI
# A549 [12] = assay: Cell cycle arrest in human A549 cells assessed as accumulation at G1 phase at 10 uM after 24 hrs using propidium iodide staining by flow cytometry (reference value: 59%); assay type: functional; in short: as §1
# A549 [13] = assay: Cell cycle arrest in human A549 cells assessed as accumulation at G2 phase at 3 uM after 24 hrs using propidium iodide staining by flow cytometry (reference value: 1%); assay type: functional; in short: as §1
# A549 [14] = assay: Cell cycle arrest in human A549 cells assessed as accumulation at G2 phase at 10 uM after 24 hrs using propidium iodide staining by flow cytometry (reference value: 1%); assay type: functional; in short: as §1
# A549 [15] = assay: Antiproliferative activity against human A549 cells after 48 hrs by SRB assay; assay type: functional, cell-based; conditions: A549, 48 h
# A549 [16] = assay: Induction of apoptosis in human A549 cells assessed as reduction of procaspase-3 expression after 24 hrs by Western blot analysis; assay type: functional, cell-based; in short: as §2
# PC-3 = assay: Antiproliferative activity against human PC3 cells assessed as growth inhibition at 10 uM after 48 hrs by SRB assay; assay type: functional; conditions: PC-3, 48 h, read-out: GI
# [17] = Antiproliferative activity against human NCI-H322 cells assessed as growth inhibition at 10 uM after 48 hrs by SRB assay; assay type: functional; conditions: NCI-H322, 48 h, read-out: GI
# T98G [18] = assay: Antiproliferative activity against human T98G cells after 48 hrs by SRB assay; assay type: functional, cell-based
# A549 [19] = assay: Cell cycle arrest in human A549 cells assessed as accumulation at G1 phase at 1 uM after 24 hrs using propidium iodide staining by flow cytometry (reference value: 59%); assay type: functional; in short: as §1
# A549 [20] = assay: Induction of apoptosis in human A549 cells at 3 uM after 24 hrs using propidium iodide staining by flow cytometry (reference value: 7%); assay type: functional; in short: as §1
# HL-60 = assay: Antiproliferative activity against human HL60 cells assessed as growth inhibition at 10 uM after 48 hrs by SRB assay; assay type: functional; conditions: HL-60, 48 h, read-out: GI
# A549 [21] = assay: Cell cycle arrest in human A549 cells assessed as accumulation at S phase at 10 uM after 24 hrs using propidium iodide staining by flow cytometry (reference value: 40%); assay type: functional; in short: as §1
# [22] = Antiproliferative activity against human MIAPaCa2 cells assessed as growth inhibition at 10 uM after 48 hrs by SRB assay; assay type: functional; conditions: MIA PaCa-2, 48 h, read-out: GI
# A549 [23] = assay: Induction of apoptosis in human A549 cells assessed as nuclear condensation, membrane blebbing and formation of apoptotic bodies after 24 hrs using DAPI staining by fluorescence microscopic analysis; assay type: functional, cell-based
# In short: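 A549 (1.5 × 10^5 cells/ml) treated 24 h at 1, 3, 5, 10 µM; trypsinized, methanol-fixed 20 min at −20 °C, DAPI (1 µg/ml) 20 min at 37 °C; nuclei scored by UV fluorescence microscopy at 40× for condensation, blebbing, apoptotic bodies; paclitaxel 1 µM positive control, untreated cells as reference.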
# A-431 [24] = assay: Antiproliferative activity against human A431 cells assessed as growth inhibition at 10 uM after 48 hrs by SRB assay; assay type: functional; conditions: A-431, 48 h, read-out: GI
smiles,measurement,setting,value
CCN(CC)c1ncnc2sc(Nc3ccc(Cl)cc3)nc12,IC50,A-431 [1],3.1 µM
same,inhibition of growth at 10 µM,T47D,18%
same,Activity,A549 [2],22%
same,Activity,A549 [3],1%
same,Activity,A549 [4],44%
same,inhibition of growth at 10 µM,T98G [5],74%
same,IC50,[6],7.1 µM
same,Activity,A549 [7],65%
same,Activity,A549 [8],31%
same,Activity,A549 [9],Dose-dependent effect
same,Activity,A549 [10],53%
same,inhibition of growth at 10 µM,A549 [11],81%
same,Activity,A549 [12],31%
same,Activity,A549 [13],4%
same,Activity,A549 [14],26%
same,IC50,A549 [15],1.4 µM
same,Activity,A549 [16],Dose-dependent effect
same,inhibition of growth at 10 µM,PC-3,22%
same,inhibition of growth at 10 µM,[17],57%
same,IC50,T98G [18],3.4 µM
same,Activity,A549 [19],55%
same,Activity,A549 [20],44%
same,inhibition of growth at 10 µM,HL-60,22%
same,Activity,A549 [21],43%
same,inhibition of growth at 10 µM,[22],14%
same,Activity,A549 [23],Dose-dependent effect
same,inhibition of growth at 10 µM,A-431 [24],82%
